# Data: ChEMBL document CHEMBL1212693, “Dorsomorphin inhibits BMP signals required for embryogenesis and iron metabolism” (Nat Chem Biol, 2008)
# Activity calls are given as the source filed them. The calls are words filed in the database; no cut-off is given here.
# How the values were obtained:
# [1] = organism: Danio rerio; experiment: Inhibition of BMPR1 in zebrafish assessed as increase in egr2b expression at 10 uM treated at 12 hrs post-fertilization measured at 48 hrs
# [2] = organism: Mus musculus; experiment: Inhibition of BMPR1-mediated Smad-1 phosphorylation in BMP4-stimulated mouse PASMC at 4 uM treated 30 mins before BMP4 challenge measured after 30 mins by immunoblot analysis
# Outline: (§1)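 PASMCs (wild-type or BMPR-II–deficient) were kept 24 h in RPMI with 0.5% FCS, preincubated 30 min with compound or vehicle, then stimulated 30 min with recombinant BMP (10 ng ml−1). Extracts in SDS-lysis buffer were immunoblotted for phospho-SMAD1/5/8, with total SMAD1 and α-tubulin as loading controls. Bands were quantitated by phosphorimager.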
# [3] = Inhibition of Sprague-Dawley rat AMPK assessed as inhibition of [33P]ATP utilization after 30 mins by scintillation counting
# [4] = organism: Danio rerio; experiment: Inhibition of BMPR1 in zebrafish assessed as severity of embryonic axis dorsalization at 10 uM treated continuously from 8 hrs post-fertilization measured at 48 hrs; parameters: scale not given: the % may be the effect or the level left
# [5] = organism: Danio rerio; experiment: Inhibition of BMPR1 in zebrafish assessed as penetrance of mild embryonic axis dorsalization at 0.2 uM treated at 3 hrs post-fertilization measured at 48 hrs; parameters: scale not given: the % may be the effect or the level left
# Outline: (§2)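 Compound added at the stated times and concentrations. Gross morphology scored visually at up to 48 h.p.f. for dorsalization of the embryonic axis.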
# [6] = organism: Danio rerio; experiment: Inhibition of BMPR1 in zebrafish assessed as penetrance of moderate embryonic axis dorsalization at 10 uM treated continuously from 4 hrs post-fertilization measured after 48 hrs; parameters: scale not given: the % may be the effect or the level left; outline: as §2
# [7] = organism: Danio rerio; experiment: Inhibition of BMPR1 in zebrafish assessed as penetrance of normal embryonic axis dorsalization at 0.5 uM treated at 3 hrs post-fertilization measured at 48 hrs; parameters: scale not given: the % may be the effect or the level left
# [8] = organism: Danio rerio; experiment: Inhibition of BMPR1 in zebrafish assessed as penetrance of normal embryonic axis dorsalization at 5 uM treated at 3 hrs post-fertilization measured at 48 hrs; parameters: scale not given: the % may be the effect or the level left
# [9] = organism: Danio rerio; experiment: Inhibition of BMPR1 in zebrafish assessed as embryonic axis dorsalization at 20 uM treated at 2 hrs post-fertilization measured after 36 hrs in presence of 1 ng chordin morpholino
# Outline: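 Wild-type zebrafish embryos injected with 1 ng chordin morpholino, then exposed to vehicle or compound (20 µM) at 2 h.p.f. Photographed at 36 h.p.f. to score the intermediate cell mass and ventral tail fin structures.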
# [10] = test system: Hep 3B2; experiment: Inhibition of hepcidin mRNA expression in human Hep3B cells at 4 uM […] by qRT-PCR analysis; type: functional; conditions: 0.5 h
# [11] = organism: Danio rerio; experiment: Inhibition of BMPR1 in zebrafish assessed as penetrance of moderate embryonic axis dorsalization at 10 uM treated continuously from 10 hrs post-fertilization measured at 48 hrs; parameters: scale not given: the % may be the effect or the level left; outline: as §2
# [12] = organism: Danio rerio; experiment: Inhibition of BMPR1 in zebrafish assessed as severity of embryonic axis dorsalization at 10 uM treated at 3 hrs post-fertilization measured at 48 hrs; parameters: scale not given: the % may be the effect or the level left
# [13] = organism: Danio rerio; experiment: Inhibition of BMPR1 in zebrafish assessed as penetrance of normal embryonic axis dorsalization at 7.5 uM treated at 3 hrs post-fertilization measured at 48 hrs; parameters: scale not given: the % may be the effect or the level left
# [14] = organism: Mus musculus; experiment: Inhibition of ALK6-mediated Smad-5 phosphorylation in BMPR2 deficient mouse PASMC at 10 uM by immunoblot analysis
# Outline: (§3)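 BMPR-II–deficient mouse PASMCs (RPMI, 10% FBS) transiently transfected with constitutively active ALK2, ALK3 or ALK6 cDNA, or plasmid-only control. Incubated with or without compound (10 µM). Extracts lysed in SDS buffer, run on SDS-PAGE and immunoblotted for phospho-SMAD1/5/8; quantitated by phosphorimager.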
# [15] = organism: Mus musculus; experiment: Inhibition of ALK3-mediated Id1 promoter activity in BMPR2 deficient mouse PASMC at 10 uM by immunoblot analysis
# Outline: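 BMPR-II–deficient mouse PASMCs at 50% confluence co-transfected with Id1 promoter firefly luciferase (BRE-Luc, 0.3 µg), caALK2, caALK3 or caALK6 (0.6 µg), and pRL-TK Renilla (0.2 µg). Compound (4–10 µM) or vehicle added 1 h after transfection. Activity read as firefly/Renilla ratio by dual luciferase assay; n = 3, mean ± s.d.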
# [16] = biological target: Vascular endothelial growth factor receptor 2 (Danio rerio) (UniProt Q5GIT4); experiment: Inhibition of KDR in zebrafish assessed as embryonic axis dorsalization at 10 uM treated occasionally at 6 to 8 hrs post-fertilization measured at 48 hrs
# Outline: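 Newly fertilised WT zebrafish eggs were arrayed in triplicate in E3 buffer and kept at 28.5 °C. Compound (10 µM) was added at 6–8 h.p.f. Gross morphology was inspected visually for dorsalisation or ventralisation of the embryonic axis, with photographs at 36–48 h.p.f.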
# [17] = test system: C2C12; experiment: Inhibition of BMPR1-mediated osteoblast differentiation in BMP4-stimulated mouse C2C12 cells assessed as decrease in alkaline phosphatase level at 4 uM by spectrophotometry; type: cell-based
# Outline: (§4)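 C2C12 cells were seeded at 2,000 per well in DMEM with 2% FBS and treated in quadruplicate with BMP4 or BMP6 plus compound or vehicle. After 5 d, cells were lysed in TBS with 1% Triton X-100. Lysates were incubated 1 h with p-nitrophenylphosphate and alkaline phosphatase was read as absorbance at 405 nm. Cell count was measured by CyQuant in parallel wells.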
# [18] = organism: Danio rerio; experiment: Inhibition of BMPR1 in zebrafish assessed as severity of embryonic axis dorsalization at 10 uM treated at 4 to 8 hrs post-fertilization measured at 48 hrs; parameters: scale not given: the % may be the effect or the level left
# [19] = test system: C2C12; experiment: Inhibition of BMPR1-mediated osteoblast differentiation in BMP6-stimulated mouse C2C12 cells assessed as decrease in alkaline phosphatase level at 4 uM by spectrophotometry; type: cell-based; outline: as §4
# [20] = organism: Mus musculus; experiment: Inhibition of BMPR1-mediated Smad-1 phosphorylation in BMP6-stimulated mouse PASMC at 4 uM treated 30 mins before BMP6 challenge measured after 30 mins by immunoblot analysis; outline: as §1
# [21] = organism: Danio rerio; experiment: Toxicity in zebrafish assessed as morphological changes at 1 to 4 uM treated at 24 hrs post-fertilization measured on day 10 post-fertilization; type: organism-based; conditions: in vivo
# Outline: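 WT zebrafish embryos were raised in E3 containing phenylthiourea and exposed from 1 d.p.f. to compound (1–4 µM) or DMSO. From 5 d.p.f. larvae were fed 1 h every other day, with medium renewed after each feeding. At 10 d.p.f. they were calcein-stained and checked by brightfield microscopy for gross morphology and function.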
# [22] = organism: Danio rerio; experiment: Inhibition of BMPR1 in zebrafish assessed as penetrance of normal embryonic axis dorsalization at 10 uM treated at 2 to 8 hrs post-fertilization measured at 48 hrs; parameters: scale not given: the % may be the effect or the level left
# [23] = organism: Danio rerio; experiment: Inhibition of BMPR1 in zebrafish assessed as severity of embryonic axis dorsalization at 10 uM treated continuously from 4 hrs post-fertilization measured after 48 hrs; parameters: scale not given: the % may be the effect or the level left
# [24] = organism: Danio rerio; experiment: Inhibition of BMPR1 in zebrafish assessed as penetrance of mild embryonic axis dorsalization at 10 uM treated at 4 to 8 hrs post-fertilization measured at 48 hrs; parameters: scale not given: the % may be the effect or the level left; outline: as §2
# [25] = organism: Danio rerio; experiment: Inhibition of BMPR1 in zebrafish assessed as penetrance of normal embryonic axis dorsalization at 10 uM treated at 6 to 8 hrs post-fertilization measured at 48 hrs; parameters: scale not given: the % may be the effect or the level left
# [26] = organism: Mus musculus; experiment: Inhibition of ALK3-mediated Smad-5 phosphorylation in BMPR2 deficient mouse PASMC at 10 uM by immunoblot analysis; outline: as §3
# Sequence of Vascular endothelial growth factor receptor 2 (Danio rerio) (Q5GIT4 whole entry): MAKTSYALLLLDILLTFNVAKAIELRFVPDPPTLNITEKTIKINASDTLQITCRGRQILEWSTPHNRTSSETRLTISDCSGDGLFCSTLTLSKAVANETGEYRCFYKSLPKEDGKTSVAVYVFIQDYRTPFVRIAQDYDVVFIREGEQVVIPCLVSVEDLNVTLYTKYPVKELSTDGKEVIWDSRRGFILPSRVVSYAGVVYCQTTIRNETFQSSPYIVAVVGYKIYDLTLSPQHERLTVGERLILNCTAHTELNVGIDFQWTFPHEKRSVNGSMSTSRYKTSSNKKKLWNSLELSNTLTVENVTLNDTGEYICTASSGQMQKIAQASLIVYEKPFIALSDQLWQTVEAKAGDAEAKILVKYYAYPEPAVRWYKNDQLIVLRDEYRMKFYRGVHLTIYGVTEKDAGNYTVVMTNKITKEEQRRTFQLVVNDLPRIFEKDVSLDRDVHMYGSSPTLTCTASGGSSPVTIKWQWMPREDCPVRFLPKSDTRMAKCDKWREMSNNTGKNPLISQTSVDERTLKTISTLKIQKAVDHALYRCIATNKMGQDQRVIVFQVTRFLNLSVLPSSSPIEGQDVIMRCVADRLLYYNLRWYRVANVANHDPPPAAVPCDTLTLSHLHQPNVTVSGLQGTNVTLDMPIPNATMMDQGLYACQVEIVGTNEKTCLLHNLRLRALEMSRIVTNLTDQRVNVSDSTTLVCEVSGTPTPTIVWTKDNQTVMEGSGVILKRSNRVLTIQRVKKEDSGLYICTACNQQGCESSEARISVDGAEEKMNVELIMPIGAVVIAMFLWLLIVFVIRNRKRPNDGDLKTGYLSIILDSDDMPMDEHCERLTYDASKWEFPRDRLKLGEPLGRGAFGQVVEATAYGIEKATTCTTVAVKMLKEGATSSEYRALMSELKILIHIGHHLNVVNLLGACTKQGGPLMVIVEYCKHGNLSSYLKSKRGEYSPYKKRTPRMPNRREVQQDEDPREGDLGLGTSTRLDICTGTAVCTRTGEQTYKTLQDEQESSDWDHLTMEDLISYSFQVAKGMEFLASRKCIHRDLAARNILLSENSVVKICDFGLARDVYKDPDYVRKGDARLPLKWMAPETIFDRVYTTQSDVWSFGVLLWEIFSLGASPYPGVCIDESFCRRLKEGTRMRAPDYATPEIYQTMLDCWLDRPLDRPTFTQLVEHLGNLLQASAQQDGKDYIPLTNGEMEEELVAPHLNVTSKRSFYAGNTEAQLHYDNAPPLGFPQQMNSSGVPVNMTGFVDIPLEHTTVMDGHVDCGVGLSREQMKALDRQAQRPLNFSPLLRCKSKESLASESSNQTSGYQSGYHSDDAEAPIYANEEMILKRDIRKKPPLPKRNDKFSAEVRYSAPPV
smiles,measurement,setting,value
c1cc(-c2cnn3cc(-c4ccc(OCCN5CCCCC5)cc4)cnc23)ccn1 [DORSOMORPHIN],Activity,[1],Active
same,inhibition,[2],Active
same,Ki,[3],10 µM
same,Activity,[4],0%
same,Activity,[5],0%
same,Activity,[6],100%
same,Activity,[7],100%
same,Activity,[8],81%
same,inhibition,[9],Active
same,inhibition at 4 µM,[10],27%
same,Activity,[11],0%
same,Activity,[12],100%
same,Activity,[13],0%
same,inhibition,[14],Active
same,inhibition,[15],Dose-dependent effect
same,inhibition,[16],inactive
same,inhibition,[17],Active
same,Activity,[18],0%
same,inhibition,[19],Active
same,inhibition,[20],Active
same,Activity,[21],Non-toxic
same,Activity,[22],0%
same,Activity,[23],0%
same,Activity,[24],65%
same,Activity,[25],0%
same,inhibition,[26],Active
